This note sets out measurements from ChEMBL document CHEMBL2401625, “Synthesis and evaluation of pharmacological properties of some new xanthone derivatives with piperazine moiety” (Bioorg Med Chem Lett, 2013).

The source made the active and inactive calls. The rule behind the calls is not given here.

For data set [1], the system named is Mus musculus. The data set can be described thus: Anticonvulsant activity in CF1 mouse assessed as protection against maximal electroshock-induced seizures at 30 mg/kg, ip after 0.5 hrs. Set-up: dose 30 mg/kg. The data set is classed as functional, organism-based. Summed up: (§1)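 Mice given compound i.p. at 30, 100 or 300 mg/kg and tested 0.5 or 4 h after dosing. Seizures were induced by maximal electroshock (MES) or subcutaneous metrazole (ScMet). Prevention of seizures counts as protection. Result is recorded as number of animals protected over number tested.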
(In the maximal electroshock model the usual endpoint is tonic extension of the hind limbs.)

Data set [2] relates to Rattus norvegicus. Kind of data set: Neurotoxicity in Sprague-Dawley rat assessed as minimal motor impairment at 30 mg/kg, po after 0.25 hrs by rotorod test. To be noted: in vivo.
Data set [3] has as its system Mus musculus. The data set can be described thus: Neurotoxicity in CF1 mouse assessed as minimal motor impairment at 100 mg/kg, ip after 4 hrs by rotorod test. The class given is toxicity, organism-based. To be noted: in vivo. Set-up: dose 100 mg/kg, route intraperitoneal. In short, it runs like this: (§2)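 Rotarod neurotoxicity screen in mice dosed i.p. at 30, 100 or 300 mg/kg, read 0.5 or 4 h after dosing. The animal must stay on a rod rotating at 6 rpm without falling, measured 3 times within 1 min. A fall counts as minimal motor impairment. Result is recorded as impaired animals over animals used.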
(In general: Falling from the rotarod earlier than controls is read as motor impairment.)

The subject of data set [4] is Rattus norvegicus. Kind of data set: Neurotoxicity in Sprague-Dawley rat assessed as minimal motor impairment at 30 mg/kg, po after 0.5 hrs by rotorod test. To be noted: in vivo.
The target of data set [5] is 5-hydroxytryptamine receptor 7 (Homo sapiens, UniProt P34969). Kind of data set: Displacement of [3H]5-CT from human 5HT7b receptor expressed in HEK293 cells after 1 hr. The data set is classed as cell-based. On the technique in general: In a radioligand displacement assay an active substance lowers the binding of a labelled ligand.
The subject of data set [6] is Mus musculus. Kind of data set: Anticonvulsant activity in CF1 mouse assessed as protection against maximal electroshock-induced seizures at 100 mg/kg, ip after 4 hrs. The data set is classed as functional, organism-based. More on the design: dose 100 mg/kg. Summed up:
as §1

The test system of data set [7] is Rattus norvegicus. The data set can be described thus: Neurotoxicity in Sprague-Dawley rat assessed as minimal motor impairment at 30 mg/kg, po after 1 hr by rotorod test. To be noted: in vivo.
The subject of data set [8] is Mus musculus. The data set can be described thus: Anticonvulsant activity in CF1 mouse assessed as protection against maximal electroshock-induced seizures at 100 mg/kg, ip after 0.5 hrs. Set-up: dose 100 mg/kg. The data set is classed as functional, organism-based. Summed up:
as §1

Data set [9] deals with Mus musculus. Kind of data set: Anticonvulsant activity in CF1 mouse assessed as protection against subcutaneous metrazole-induced seizures at 100 mg/kg, ip after 4 hrs. The data set is classed as functional, organism-based. Set-up: dose 100 mg/kg. Summed up: as §1
For data set [10], the system named is Mus musculus. Kind of data set: Neurotoxicity in CF1 mouse assessed as minimal motor impairment at 30 mg/kg, ip after 4 hrs by rotorod test. The settings on record: in vivo. The class given is toxicity, organism-based. Set-up: dose 30 mg/kg, route intraperitoneal. Summed up: as §2
Data set [11] deals with 5-hydroxytryptamine receptor 6 (Homo sapiens, UniProt P50406). The data set can be described thus: Displacement of [3H]LSD from human 5HT6 receptor expressed in HEK293 cells after 1 hr. The data set is classed as cell-based.
For data set [12], the system named is Rattus norvegicus. The data set can be described thus: Anticonvulsant activity in Sprague-Dawley rat assessed as protection against maximal electroshock-induced seizures at 30 mg/kg, po after 0.25 hrs. The class given is functional, organism-based. More on the design: dose 30 mg/kg. Summed up: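 Rats dosed orally at 30 mg/kg and tested in MES at several time points after dosing. Protection means seizures were prevented. Result is recorded as number of animals protected over number tested.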

Data set [13] has as its system Mus musculus. Kind of data set: Anticonvulsant activity in CF1 mouse assessed as protection against maximal electroshock-induced seizures at 30 mg/kg, ip after 4 hrs. The data set is classed as functional, organism-based. Set-up: dose 30 mg/kg. Summed up:
as §1

The species entered for data set [14] is Rattus norvegicus. Kind of data set: Displacement of [3H]CGP-12177 from beta1-adrenergic receptor in rat cerebral cortex at 50 uM after 60 mins by scintillation counting. The class given is tissue-based.

5-hydroxytryptamine receptor 6, sequence (P50406 whole entry): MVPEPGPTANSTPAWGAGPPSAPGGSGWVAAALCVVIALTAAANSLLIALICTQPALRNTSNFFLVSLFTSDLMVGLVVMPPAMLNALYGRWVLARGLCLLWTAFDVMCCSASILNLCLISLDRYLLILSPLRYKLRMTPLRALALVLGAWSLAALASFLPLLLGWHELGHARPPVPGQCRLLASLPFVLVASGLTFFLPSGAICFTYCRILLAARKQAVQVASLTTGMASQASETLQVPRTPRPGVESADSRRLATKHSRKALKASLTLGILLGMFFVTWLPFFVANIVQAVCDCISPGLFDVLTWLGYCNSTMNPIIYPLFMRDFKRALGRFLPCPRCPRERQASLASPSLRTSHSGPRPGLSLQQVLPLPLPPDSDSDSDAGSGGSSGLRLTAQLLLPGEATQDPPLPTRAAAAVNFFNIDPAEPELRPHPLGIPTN
5-hydroxytryptamine receptor 7, sequence (P34969 whole entry): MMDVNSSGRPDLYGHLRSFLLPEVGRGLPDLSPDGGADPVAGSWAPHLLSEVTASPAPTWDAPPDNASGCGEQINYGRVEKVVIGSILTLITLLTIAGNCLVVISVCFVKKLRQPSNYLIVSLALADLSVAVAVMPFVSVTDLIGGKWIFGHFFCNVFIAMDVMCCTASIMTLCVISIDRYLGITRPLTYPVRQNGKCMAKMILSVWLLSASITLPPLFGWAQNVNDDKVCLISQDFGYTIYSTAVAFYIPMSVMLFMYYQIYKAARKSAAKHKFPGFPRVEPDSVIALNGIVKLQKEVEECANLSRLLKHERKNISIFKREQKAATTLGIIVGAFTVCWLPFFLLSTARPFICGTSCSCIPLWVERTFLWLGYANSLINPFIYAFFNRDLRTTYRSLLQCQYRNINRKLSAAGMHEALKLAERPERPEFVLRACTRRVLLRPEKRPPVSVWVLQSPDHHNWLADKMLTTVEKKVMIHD

For `Cl.Cl.Cl.O=c1c2ccc(Cl)cc2oc2c(CN3CCN(CCO)CC3)cccc12`, the outcome in the data set on Mus musculus [1], in the data set with Mus musculus [6], in the data set on Mus musculus [9], with Rattus norvegicus [12] and in the data set on Mus musculus [13] was inactive. Besides, the Activity result in the data set on Rattus norvegicus [2], with Mus musculus [3], in the data set with Rattus norvegicus [4], in the data set on Rattus norvegicus [7] and with Mus musculus [10] was “Non-toxic” each time. Also, the values for the inhibition constant (Ki) in data set [5] and in data set [11] were 17.4 µM and 14.4 µM, respectively. Besides, the outcome in the data set with Mus musculus [8] was Active. In addition, the inhibition entry in the data set filed under Rattus norvegicus [14] was “inactive”.
